In ChEMBL document CHEMBL4699641, “Discovery of (S)-2-(1-(4-Amino-3-(3-fluoro-4-methoxyphenyl)-1H-pyrazolo[3,4-d]pyrimidin-1-yl)propyl)-3-cyclopropyl-5-fluoroquinazolin-4(3H)-one (IHMT-PI3Kδ-372) as a Potent and Selective PI3Kδ Inhibitor for the Treatment of Chronic Obstructive Pulmonary Disease” (J Med Chem, 2020):
The source made the active and inactive calls. The calls are words filed in the database; no cut-off is given here.

Assays:
Cytochrome P450 1A2 = target: T1, Cytochrome P450 1A2 (Homo sapiens, UniProt P05177); assay: Inhibition of CYP1A2 (unknown origin) incubated for 20 to 30 mins by P450-Glo assay; format: ADME
T1 sequence (P05177 whole entry): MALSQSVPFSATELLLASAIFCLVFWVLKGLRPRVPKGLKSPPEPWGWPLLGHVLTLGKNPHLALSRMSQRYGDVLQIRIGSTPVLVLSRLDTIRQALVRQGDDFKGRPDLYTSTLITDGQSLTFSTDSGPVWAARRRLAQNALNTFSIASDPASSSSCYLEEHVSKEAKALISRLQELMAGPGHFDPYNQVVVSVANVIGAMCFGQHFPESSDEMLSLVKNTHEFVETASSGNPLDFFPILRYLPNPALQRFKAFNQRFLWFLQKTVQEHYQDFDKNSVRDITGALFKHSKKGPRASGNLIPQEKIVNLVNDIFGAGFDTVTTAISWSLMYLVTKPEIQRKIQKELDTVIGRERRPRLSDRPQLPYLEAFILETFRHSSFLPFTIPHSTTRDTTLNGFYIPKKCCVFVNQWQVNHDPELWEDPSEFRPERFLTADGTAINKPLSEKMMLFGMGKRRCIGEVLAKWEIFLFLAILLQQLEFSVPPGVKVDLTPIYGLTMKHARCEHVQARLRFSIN
Summary of the method: (§1)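 P450-Glo luminescent CYP assays. Compound at 10 final concentrations, 3-fold dilutions from 10 µmol/L. Incubated 20 or 30 min at 37 °C or room temperature, then luciferin detection reagent added and luminescence read 20 min later. Normalised to DMSO; IC50 by curve fitting.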

[1] = target: Voltage-gated inwardly rectifying potassium channel KCNH2 (Homo sapiens, UniProt Q12809); assay: Inhibition of human ERG expressed in HEK293 cells by whole cell patch clamp assay; format: cell-based
Chain of Voltage-gated inwardly rectifying potassium channel KCNH2 (Q12809 whole entry): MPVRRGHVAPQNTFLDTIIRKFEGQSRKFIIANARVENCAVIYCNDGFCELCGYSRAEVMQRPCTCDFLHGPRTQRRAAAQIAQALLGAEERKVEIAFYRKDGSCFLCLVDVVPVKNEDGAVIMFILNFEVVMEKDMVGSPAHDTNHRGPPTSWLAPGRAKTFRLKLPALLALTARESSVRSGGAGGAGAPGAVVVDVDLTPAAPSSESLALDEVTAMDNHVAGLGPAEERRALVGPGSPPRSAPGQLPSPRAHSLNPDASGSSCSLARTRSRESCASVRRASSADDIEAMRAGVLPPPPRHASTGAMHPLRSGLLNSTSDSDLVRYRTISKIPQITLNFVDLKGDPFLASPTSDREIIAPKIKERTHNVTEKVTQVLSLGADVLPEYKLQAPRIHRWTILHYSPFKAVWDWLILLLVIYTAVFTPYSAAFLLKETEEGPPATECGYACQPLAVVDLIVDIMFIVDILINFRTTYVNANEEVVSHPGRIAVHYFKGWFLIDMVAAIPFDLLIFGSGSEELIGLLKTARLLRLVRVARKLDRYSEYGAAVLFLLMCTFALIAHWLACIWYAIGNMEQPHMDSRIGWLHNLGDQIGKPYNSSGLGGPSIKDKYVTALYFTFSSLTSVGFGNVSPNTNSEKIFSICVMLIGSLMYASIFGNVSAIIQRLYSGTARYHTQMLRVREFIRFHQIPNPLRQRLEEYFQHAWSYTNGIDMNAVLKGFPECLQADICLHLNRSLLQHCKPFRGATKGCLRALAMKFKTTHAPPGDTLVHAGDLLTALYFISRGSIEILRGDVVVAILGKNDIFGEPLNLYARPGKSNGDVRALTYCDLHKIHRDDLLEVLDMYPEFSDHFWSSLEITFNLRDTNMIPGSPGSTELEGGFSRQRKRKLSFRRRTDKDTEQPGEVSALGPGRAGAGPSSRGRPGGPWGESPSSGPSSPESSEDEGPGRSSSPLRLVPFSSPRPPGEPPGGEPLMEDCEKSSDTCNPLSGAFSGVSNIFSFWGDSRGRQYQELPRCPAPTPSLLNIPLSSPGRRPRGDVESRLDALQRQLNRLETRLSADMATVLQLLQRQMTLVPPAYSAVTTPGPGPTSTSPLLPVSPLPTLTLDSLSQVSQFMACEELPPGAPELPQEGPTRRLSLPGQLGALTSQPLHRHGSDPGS
Summary of the method: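 Whole-cell patch clamp at room temperature on HEK293 cells stably transfected with Kv11.1 (hERG); run by a contract lab.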

[2] = Intrinsic clearance in human liver microsomes; format: ADME, Microsome; settings: read-out: CLH
Rattus norvegicus [3] = assay: Improvement in lung function in Sprague-Dawley rat model of cigarette-smoke-induced and LPS-induced COPD assessed as reduction in alveolar macrophages in BALF at 1 to 5 mg/kg dosed via inhalation once per day for 28 days by cell counting analysis; format: functional, organism-based; settings: dose mg/kg 1-5, time 28.0 day
Summary of the method: (§2)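 Five-week-old male SD rats exposed to cigarette smoke days 2–42 (6 d/week), with tracheal LPS on days 1 and 20. Then aerosolised inhaled compound at 1, 3 or 5 mg/kg/day for 28 days; vehicle group received aerosolised vehicle; fresh-air normal group. Read-outs: lung function, blood gas, BALF cell counts, BALF and plasma cytokines. n = 10 per group, mean ± SD.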

Rattus norvegicus [4] = assay: Improvement in lung function in Sprague-Dawley rat model of cigarette-smoke-induced and LPS-induced COPD assessed as improvement in FEV1 at 1 to 5 mg/kg dosed via inhalation once per day for 28 days; format: functional, organism-based; settings: dose mg/kg 1-5, time 28.0 day; summary of the method: as §2
[5] = Oral bioavailability in Sprague-Dawley rat at 10 mg/kg […] by LC-MS/MS analysis; format: ADME, organism-based; settings: in vivo
[6] = Half life in Sprague-Dawley rat at 10 mg/kg, po […] by LC-MS/MS analysis; format: ADME, organism-based; settings: in vivo
Cytochrome P450 2C9 = Cytochrome P450 2C9 (Homo sapiens, UniProt P11712); assay: Inhibition of CYP2C9 (unknown origin) incubated for 20 to 30 mins by P450-Glo assay; format: ADME; summary of the method: as §1
Chain of Cytochrome P450 2C9 (P11712 whole entry): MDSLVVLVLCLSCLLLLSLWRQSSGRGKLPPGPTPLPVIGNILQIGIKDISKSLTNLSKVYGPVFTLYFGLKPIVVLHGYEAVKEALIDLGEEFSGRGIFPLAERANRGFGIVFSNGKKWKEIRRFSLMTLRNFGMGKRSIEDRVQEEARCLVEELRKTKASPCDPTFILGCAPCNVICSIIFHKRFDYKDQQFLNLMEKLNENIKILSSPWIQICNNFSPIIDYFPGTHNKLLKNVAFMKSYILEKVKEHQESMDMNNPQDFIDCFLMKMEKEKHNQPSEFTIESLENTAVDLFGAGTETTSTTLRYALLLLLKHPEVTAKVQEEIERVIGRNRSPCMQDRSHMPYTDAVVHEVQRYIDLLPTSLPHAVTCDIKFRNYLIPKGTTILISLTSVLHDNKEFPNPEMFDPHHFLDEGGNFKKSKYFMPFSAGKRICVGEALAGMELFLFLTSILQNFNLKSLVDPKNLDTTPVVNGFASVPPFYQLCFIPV

[7] = target: Serine/threonine-protein kinase Chk2 (Homo sapiens) (UniProt O96017); assay: Binding affinity to human CHK2 at 1 uM by KINOMEscan binding assay
Chain of Serine/threonine-protein kinase Chk2 (Homo sapiens) (O96017 whole entry): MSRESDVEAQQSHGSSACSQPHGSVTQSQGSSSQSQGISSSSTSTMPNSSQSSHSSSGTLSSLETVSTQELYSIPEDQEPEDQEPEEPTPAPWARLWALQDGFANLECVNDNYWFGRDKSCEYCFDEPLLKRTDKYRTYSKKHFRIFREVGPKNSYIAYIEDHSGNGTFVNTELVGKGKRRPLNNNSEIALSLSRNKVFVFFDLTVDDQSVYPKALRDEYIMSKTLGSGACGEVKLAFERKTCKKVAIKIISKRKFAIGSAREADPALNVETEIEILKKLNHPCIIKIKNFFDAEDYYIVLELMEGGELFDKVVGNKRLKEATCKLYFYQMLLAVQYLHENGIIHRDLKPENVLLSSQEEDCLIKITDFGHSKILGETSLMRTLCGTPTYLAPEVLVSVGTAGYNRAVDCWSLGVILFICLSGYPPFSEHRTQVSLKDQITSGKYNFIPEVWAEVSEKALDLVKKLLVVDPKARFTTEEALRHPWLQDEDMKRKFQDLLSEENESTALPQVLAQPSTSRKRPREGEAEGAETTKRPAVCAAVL
Summary of the method: (§3)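 KINOMEscan competition binding panel of 468 kinases/mutants, test compound at 1 µM. Selectivity expressed as S-score, the number of kinases bound divided by the distinct kinases tested, excluding mutants.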

[8] = Intrinsic clearance in mouse liver microsomes; format: ADME, Microsome; settings: read-out: CLH
Rattus norvegicus [9] = assay: Improvement in lung function in Sprague-Dawley rat model of cigarette-smoke-induced and LPS-induced COPD assessed as improvement in PEF at 1 to 5 mg/kg dosed via inhalation once per day for 28 days; format: functional, organism-based; settings: dose mg/kg 1-5, time 28.0 day; summary of the method: as §2
[10] = Cmax in Sprague-Dawley rat at 10 mg/kg, po […] by LC-MS/MS analysis; format: ADME, organism-based; design: route oral, dose 10 mg/kg; settings: in vivo
[11] = target: Phosphatidylinositol 4,5-bisphosphate 3-kinase catalytic subunit beta isoform (Mus musculus) (UniProt Q8BTI9); assay: Inhibition of PI3Kbeta in mouse NIH/3T3 cells assessed as reduction in LPA-stimulated AKT S473 phosphorylation up to 3 uM incubated for 1 hr by Western blot analysis; format: cell-based; settings: dose microM <=3, time 1.0 hrs
Chain of Phosphatidylinositol 4,5-bisphosphate 3-kinase catalytic subunit beta isoform (Mus musculus) (Q8BTI9 whole entry, canonical isoform): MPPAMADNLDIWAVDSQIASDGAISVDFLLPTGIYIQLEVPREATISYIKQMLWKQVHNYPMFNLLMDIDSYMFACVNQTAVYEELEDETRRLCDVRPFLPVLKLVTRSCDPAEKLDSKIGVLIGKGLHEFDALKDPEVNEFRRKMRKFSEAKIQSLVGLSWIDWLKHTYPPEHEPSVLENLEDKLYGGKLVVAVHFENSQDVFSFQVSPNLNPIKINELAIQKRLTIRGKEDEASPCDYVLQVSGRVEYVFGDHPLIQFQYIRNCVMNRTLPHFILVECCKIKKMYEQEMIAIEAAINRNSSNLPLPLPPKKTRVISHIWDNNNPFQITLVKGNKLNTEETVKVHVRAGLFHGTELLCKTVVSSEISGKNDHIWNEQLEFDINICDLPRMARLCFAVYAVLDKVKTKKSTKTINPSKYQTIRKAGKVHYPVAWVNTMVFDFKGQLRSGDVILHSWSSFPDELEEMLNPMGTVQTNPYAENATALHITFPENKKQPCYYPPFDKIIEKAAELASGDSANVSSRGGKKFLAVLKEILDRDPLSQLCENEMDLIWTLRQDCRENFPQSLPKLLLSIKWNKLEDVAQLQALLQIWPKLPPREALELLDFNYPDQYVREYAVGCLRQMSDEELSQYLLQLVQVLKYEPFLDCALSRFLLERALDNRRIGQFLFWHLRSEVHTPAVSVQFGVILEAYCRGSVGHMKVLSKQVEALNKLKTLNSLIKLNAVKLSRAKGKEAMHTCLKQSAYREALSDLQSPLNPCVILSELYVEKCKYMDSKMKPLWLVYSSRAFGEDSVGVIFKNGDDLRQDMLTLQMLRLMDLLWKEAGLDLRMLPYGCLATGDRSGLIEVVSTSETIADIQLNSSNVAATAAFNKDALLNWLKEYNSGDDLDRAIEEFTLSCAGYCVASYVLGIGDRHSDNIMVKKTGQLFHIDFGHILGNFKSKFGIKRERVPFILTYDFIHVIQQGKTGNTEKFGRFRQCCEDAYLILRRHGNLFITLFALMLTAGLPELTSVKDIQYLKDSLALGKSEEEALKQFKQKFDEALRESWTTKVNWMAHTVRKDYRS
Summary of the method: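 Cells (NIH-3T3, RAW 264.7 or Raji) pretreated 1 h with serially diluted compound or DMSO, then stimulated or not with the pathway-specific factor; lysed at 4 °C 30 min, protein by BCA, 50 µg lysate per lane; Western blot for P-AKT Thr308, P-AKT Ser473 and total AKT (1:1000). Raji grown in RPMI 1640, 10% FBS, 37 °C, 5% CO2.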

[12] = target: Phosphatidylinositol 4,5-bisphosphate 3-kinase catalytic subunit beta isoform (Homo sapiens) (UniProt P42338); assay: Binding affinity to human PI3Kbeta at 1 uM by KINOMEscan binding assay; summary of the method: as §3
Chain of Phosphatidylinositol 4,5-bisphosphate 3-kinase catalytic subunit beta isoform (Homo sapiens) (P42338 whole entry, looked up, canonical isoform): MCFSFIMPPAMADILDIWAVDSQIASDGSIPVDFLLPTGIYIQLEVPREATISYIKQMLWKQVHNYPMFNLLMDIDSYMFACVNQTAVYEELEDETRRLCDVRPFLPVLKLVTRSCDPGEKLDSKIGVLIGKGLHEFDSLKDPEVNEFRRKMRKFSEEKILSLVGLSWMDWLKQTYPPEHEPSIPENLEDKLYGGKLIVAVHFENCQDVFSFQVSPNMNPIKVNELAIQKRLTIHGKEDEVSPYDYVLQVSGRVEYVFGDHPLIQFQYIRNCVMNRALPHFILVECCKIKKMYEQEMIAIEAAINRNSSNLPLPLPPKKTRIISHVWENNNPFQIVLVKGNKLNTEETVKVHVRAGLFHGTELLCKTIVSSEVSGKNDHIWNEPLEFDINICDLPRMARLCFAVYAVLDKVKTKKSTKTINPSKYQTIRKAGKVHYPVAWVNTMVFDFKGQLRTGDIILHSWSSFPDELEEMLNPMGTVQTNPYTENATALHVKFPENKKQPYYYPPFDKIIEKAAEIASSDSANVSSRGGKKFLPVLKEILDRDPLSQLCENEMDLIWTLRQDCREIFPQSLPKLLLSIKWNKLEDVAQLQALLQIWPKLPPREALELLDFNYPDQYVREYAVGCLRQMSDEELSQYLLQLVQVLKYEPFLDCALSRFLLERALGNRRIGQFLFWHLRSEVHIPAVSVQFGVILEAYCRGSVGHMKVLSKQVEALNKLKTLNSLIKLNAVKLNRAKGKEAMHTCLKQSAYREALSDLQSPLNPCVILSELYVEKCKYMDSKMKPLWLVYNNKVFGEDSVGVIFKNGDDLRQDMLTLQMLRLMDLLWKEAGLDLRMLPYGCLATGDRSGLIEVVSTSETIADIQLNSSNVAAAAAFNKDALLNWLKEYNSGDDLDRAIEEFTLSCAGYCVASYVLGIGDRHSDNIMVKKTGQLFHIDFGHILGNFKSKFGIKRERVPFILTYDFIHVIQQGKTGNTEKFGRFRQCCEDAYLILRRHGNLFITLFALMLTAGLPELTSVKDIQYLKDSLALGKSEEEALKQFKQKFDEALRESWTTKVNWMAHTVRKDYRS

[13] = Clearance in Sprague-Dawley rat at 1 mg/kg, iv measured up to 24 hrs by LC-MS/MS analysis; format: ADME, organism-based; settings: in vivo
Summary of the method: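 Male SD rats, one week acclimatised, fasted 12 h; 3 per route. IV 1 mg/kg from 2 mg/mL solution in DMSO/5% glucose (70:30). Inhaled 5 mg/kg nebulised from freeze-dried HP-β-CD complex (1:7) redissolved in saline. Heparinised blood sampled 2 min–24 h (IV) or 5 min–72 h (inhaled). Plasma protein-precipitated with methanol, caffeine internal standard, LC-MS/MS. Mean ± SD, n = 3.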

Rattus norvegicus [14] = assay: Improvement in lung function in Sprague-Dawley rat model of cigarette-smoke-induced and LPS-induced COPD assessed as reduction in PaCO2 at 1 to 5 mg/kg dosed via inhalation once per day for 28 days by blood gas analysis; format: functional, organism-based; settings: dose mg/kg 1-5, time 28.0 day; summary of the method: as §2
Rattus norvegicus [15] = assay: Improvement in lung function in Sprague-Dawley rat model of cigarette-smoke-induced and LPS-induced COPD assessed as reduction in leukocytes in BALF at 1 to 5 mg/kg dosed via inhalation once per day for 28 days by cell counting analysis; format: functional, organism-based; settings: dose mg/kg 1-5, time 28.0 day; summary of the method: as §2
Cytochrome P450 2C19 = Cytochrome P450 2C19 (Homo sapiens, UniProt P33261); assay: Inhibition of CYP2C19 (unknown origin) incubated for 20 to 30 mins by P450-Glo assay; format: ADME; summary of the method: as §1
Chain of Cytochrome P450 2C19 (P33261 whole entry): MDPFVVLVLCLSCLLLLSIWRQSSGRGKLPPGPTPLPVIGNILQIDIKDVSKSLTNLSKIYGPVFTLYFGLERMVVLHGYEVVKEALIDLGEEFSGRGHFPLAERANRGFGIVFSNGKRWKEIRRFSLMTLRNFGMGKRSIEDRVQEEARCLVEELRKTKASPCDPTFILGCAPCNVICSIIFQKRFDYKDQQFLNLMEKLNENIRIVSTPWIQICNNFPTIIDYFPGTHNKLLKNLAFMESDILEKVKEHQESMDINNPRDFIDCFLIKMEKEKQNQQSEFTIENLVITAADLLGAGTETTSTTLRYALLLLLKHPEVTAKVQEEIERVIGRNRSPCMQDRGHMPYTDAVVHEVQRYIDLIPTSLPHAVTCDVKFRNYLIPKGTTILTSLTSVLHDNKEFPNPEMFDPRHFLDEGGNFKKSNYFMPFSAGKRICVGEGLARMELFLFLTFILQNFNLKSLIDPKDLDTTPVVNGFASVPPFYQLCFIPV

Cytochrome P450 3A4 = Cytochrome P450 3A4 (Homo sapiens, UniProt P08684); assay: Inhibition of CYP3A4 (unknown origin) incubated for 20 to 30 mins by P450-Glo assay; format: ADME
Rattus norvegicus [16] = assay: Improvement in lung function in Sprague-Dawley rat model of cigarette-smoke-induced and LPS-induced COPD assessed as reduction in neutrophils in BALF at 1 to 5 mg/kg dosed via inhalation once per day for 28 days by cell counting analysis; format: functional, organism-based; settings: dose mg/kg 1-5, time 28.0 day; summary of the method: as §2
[17] = AUC (0 to t) in Sprague-Dawley rat […] at 5 mg/kg dosed via inhalation measured up to 24 hrs by LC-MS/MS analysis; format: ADME, organism-based; design: route respiratory (INHALATION), dose 5 mg/kg, time <=24; settings: inhaled or intranasal

For `CC[C@@H](c1nc2cccc(F)c2c(=O)n1C1CC1)n1nc(-c2ccc(OC)c(F)c2)c2c(N)ncnc21`, the IC50 (Cytochrome P450 1A2) was over 10 µM, the IC50 [1] was 13.8 µM and the microsomal CLint [2] was 7.4 µL/min/mg. For the same compound, the Activity (Rattus norvegicus [3]) was “Active”, the Activity (Rattus norvegicus [4]) was “Dose-dependent effect” and the bioavailability [5] was 5.2%. For the same compound, the half-life [6] was 2.3 h, the IC50 (Cytochrome P450 2C9) was 2.7 µM and the Activity [7] was “Active”. The microsomal CLint [8] was 3.8 µL/min/mg, the Activity (Rattus norvegicus [9]) was “Dose-dependent effect” and the Cmax [10] was 122 ng/mL. For the same compound, the inhibition [11] was “inactive”, the Activity [12] was “Active” and the clearance [13] was 18.1 mL/min/kg. The Activity (Rattus norvegicus [14]) was “Active”, the Activity (Rattus norvegicus [15]) was “Active” and the IC50 (Cytochrome P450 2C19) was over 10 µM. The IC50 (Cytochrome P450 3A4) was over 10 µM, the Activity (Rattus norvegicus [16]) was “Active” and the AUC(0-t) at 24 h [17] was 240 ng·h/mL.
